A selection: hits, their analogues and other compounds. The true share with any hit is near 9.3%.
PostGolgi ctrl: growth inhibition of yeast control strain, primary screen, counter-screen for post-Golgi transport modulator project. efflux-deficient yeast background strain, growth absorbance A615, 16 h. inhibition, % at 10 µM. hit rate 5% among 98,000. AID 738, 2007
D1 mod: D1 CRE-luciferase signal change, two-sided – cell-based, HEK293 D1, dopamine EC30, D1 allosteric modulator project, primary screen. AID 641, 2007. dopamine EC30 potentiation; actives deviate in either direction. B-score at 10 µM. hit rate 5.9% among 58,000;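 active = luminescence count or its row- and column-corrected plate score outside the 99.7% band of the plate's sample wells, on either side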
Target sequence (P21728 whole entry, looked up): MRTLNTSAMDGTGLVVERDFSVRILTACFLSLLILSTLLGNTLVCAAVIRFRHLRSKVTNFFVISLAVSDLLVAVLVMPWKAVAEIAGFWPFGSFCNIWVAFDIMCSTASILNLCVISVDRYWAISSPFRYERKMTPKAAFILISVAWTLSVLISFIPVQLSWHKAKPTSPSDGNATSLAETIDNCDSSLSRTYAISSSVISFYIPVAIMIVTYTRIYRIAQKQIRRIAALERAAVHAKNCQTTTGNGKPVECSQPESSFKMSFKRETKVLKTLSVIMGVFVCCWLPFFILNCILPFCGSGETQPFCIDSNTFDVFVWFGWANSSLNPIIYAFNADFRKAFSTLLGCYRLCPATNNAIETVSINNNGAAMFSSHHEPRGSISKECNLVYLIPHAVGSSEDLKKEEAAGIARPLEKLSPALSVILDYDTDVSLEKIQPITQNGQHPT
E coli WT exp: growth inhibitors of wild-type E. coli, primary screen, strain BW25113, expanded library, OD600 | hit rate 0.15% among 98,000 | growth inhibition, % at 100 µM | OD600 absorbance;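 active = growth inhibition above about 50% at one test dose, limit read from the data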;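 note: growth measured after 20 h incubation at 37 °C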
PostGolgi yeast: phenotypic screen on post-Golgi transport, primary screen | post-Golgi transport phenotypic cell assay | AID 739, 2007 | hit rate 0.9% among 98,000 | inhibition, % at 10 µM;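 note: yeast cells grown in 1536-well plates; yeast grown about 18 h at 30C before absorbance read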
tolC growth inh: growth inhibitors of E. coli tolC mutant, primary screen, strain BW25113 ΔtolC::kan, 384-well; hit rate 2.2% among 65,000; OD615; growth inhibition, % at 10 µM (by protocol);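 active = growth inhibition at or above a cutoff equal to the mean over every tested compound plus 3 SD, cut at about 60% in these data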;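 note: growth measured after 20 h incubation at 37 °C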
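Test system: E. coli BW25113 ΔtolC::kan bacteria | Medium: Kanamycin-containing LB broth (50 µg/mL) | Dosing: One dose of 10 µM final | Times: 20 h incubation with compound, 37 °C | Detection: Optical density read at 615 nm | Read-out basis: Percent growth inhibition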
DAT uptake mod: changed hDAT dopamine uptake under cocaine IC80, either direction, primary screen, cocaine antagonist project, cell-based, LLC-PK1 hDAT, [14C]-dopamine uptake, MLSMR; LLC-PK1 hDAT cells, [14C]-dopamine uptake with cocaine IC80; actives deviate in either direction; B-score at 10 µM; hit rate 1.3% among 110,000; AID 449768, 2010;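 active = Z score or B-score, a plate-position-corrected score, falls beyond the plate's 99.7% confidence bounds, in either direction; inactive = both scores lie inside the 99.7% bounds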;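 note: scored against the spread of the other compound wells on the same plate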
D1 mod confirm: D1 receptor positive allosteric modulators, retest, confirmation, cell-based, HEK293 D1, CRE-luciferase, duplicate. AID 642, 2007. hit rate 88% among 2,200. dopamine EC30 potentiation; hits give high values. shares compounds with D1 mod. luminescence at 10 µM;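 active = luminescence in either of two replicates above the same-plate mean plus 3 SD of the low-dose dopamine control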
D1 ag no DA: D1 receptor agonism without dopamine, confirmation, mechanism study for D1 allosteric modulator project, cell-based, HEK293 D1, CRE-luciferase, secondary assay 1; shares compounds with D1 mod; luminescence, no dopamine; hits give high values; luminescence at 10 µM; hit rate 0.8% among 1,900; AID 646, 2007; in the data active = luminescence above about 3900
Isoprot counter: isoproterenol response counter-screen activity for D1 modulators. calls only at 10 µM. hit rate 63% among 2,200. shares compounds with D1 mod. HEK293 D1 CRE-luciferase, isoproterenol EC30 counter-screen;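 active = luminescence in either replicate above plate mean of wells with a partly effective reference agonist dose plus 3 SD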;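 note: isoproterenol raises cAMP through native beta-adrenoceptor Gs so signal bypasses D1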
Starred values were filed as active, the others as inactive; i = inactive; / = no result shown; + = active, no number. Cut-off read from the data, not from the text of the source, unless noted: active = inhibition above about 30%; inactive = the rest.

SMILES	PostGolgi ctrl	D1 mod	E coli WT exp	PostGolgi yeast	tolC growth inh	DAT uptake mod	others
CC(=O)O[C@@H]1/C=C/[C@](C)(O)C[C@@H](C)C/C=C/[C@H]2[C@@H]3O[C@]3(C)[C@@H](C)[C@H]3[C@H](Cc4ccccc4)NC(=O)[C@@]312	/	/	/	/	/	-0.22
CCCCn1c(O)c(C=NC2CC3CCC2(C)C3(C)C)c(=O)[nH]c1=O (configuration not stated)	63*	-0.0084	-2	5	31	-0.19
O=c1[nH]c2ccccc2c(=O)n1-c1cccc(Cl)c1	4	9.2*	-8	-2	-11	/	D1 mod confirm=10464*;D1 ag no DA=1816;Isoprot counter=+
CCC(C)NC(=O)c1c(N)n(CCCOC)c2nc3ccccc3nc12 (configuration not stated)	28	5.1*	-2	0	29	2.3	D1 mod confirm=9844*;D1 ag no DA=1520;Isoprot counter=+
COc1cc(/C=N/NC(=O)CN2CC(c3ccccc3)CC2=O)ccc1OC(=O)N(C)C (configuration not stated)	-6	/	-3	-8	/	1.2
CCN1CCN(Cc2ccc(C)cc2)CC1	-10	-0.19	1	-3	-15	-0.67
N=C(N)c1c(O)n(C2CCCCC2)c(=O)n(C2CCCCC2)c1=O	53*	1.9	-4	8	99*	0.72
COC(=O)CSC1=NP(=S)(SCC(=O)OC)N2CCCC2=C1C#N (configuration not stated)	16	0.014	-2	1	-20	0.44
CCCCOCCCn1c(N)c(C(=O)OC(C)COC)c2nc3ccccc3nc21 (configuration not stated)	18	6.7*	-1	5	7	-0.39	D1 mod confirm=11516*;D1 ag no DA=1488;Isoprot counter=+
O=c1c(C=NCc2cccs2)c(O)n(C2CCCCC2)c(=O)n1C1CCCCC1	7	/	24	4	/	1.2
CCCCCCOc1ccc(CN2CCN(C)CC2)cc1	23	-3.5*	9	-5	18	-0.36
COCCCn1c(N)c(C(=O)OC(C)COC)c2nc3ccccc3nc21 (configuration not stated)	2	5.6*	-1	17	-7	0.92	D1 mod confirm=8820*;D1 ag no DA=1816;Isoprot counter=i
O=c1[nH]c(=O)n(CCC2=CCCCC2)c(O)c1C=NC1CCN(Cc2ccccc2)CC1	-5	-0.96	-3	-5	24	-0.17
N=Cc1c(O)n(-c2cccc(Cl)c2)c(=O)[nH]c1=O	8	0.75	5	3	0	-0.66
CC(C)C/C(=N/O)c1c[nH]c2ccccc12	10	/	14	-8	/	4.2*
CC(C(=O)c1c[nH]c2ccccc12)N1CCSCC1 (configuration not stated)	-9	/	18	3	/	0.24
CCC(C)NC(=O)c1c(N)n(Cc2ccc3c(c2)OCO3)c2nc3ccccc3nc12 (configuration not stated)	10	1.2	-8	10	-1	0.56
CCCCCCn1c(O)c(C=NC2CCN(Cc3ccccc3)CC2)c(=O)[nH]c1=O	7	-3*	-10	-4	8	-0.18
CCOC(=O)C1=C(C)OC(N)=C(C#N)C12C(=O)Nc1ccc(C)cc12 (configuration not stated)	2	-0.65	0	-6	-13	0.76
CCN(CC)C1=NC(=[N+](CC)CC)c2ccccc21	10	/	7	0	/	-3*
CN1CC[C@@H](c2ccc(F)cc2)[C@H](COc2ccc3c(c2)OCO3)C1	/	/	/	/	/	-0.6

Screens from PubChem.
